Test results as given in ChEMBL document CHEMBL1136695, “Novel and selective imidazole-containing biphenyl inhibitors of protein farnesyltransferase” (Bioorg Med Chem Lett, 2003).
Several values for one entry are separate records, joined by “and”; a condition that tells them apart may be missing. Identical values can stand only once.

Experiments:
[1] = molecular target: Protein farnesyltransferase (Bos taurus, UniProt P29702+P49355); assay: In vitro inhibitory activity against farnesyltransferase (FTase); type: protein-complex assay
Summary of the method: (§1)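 FTase and GGTase1 enzymes purified from bovine brain; inhibition measured in vitro by scintillation proximity assay (SPA), IC50 determined.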

[2] = Half-life time in rat was determined; type: ADME, organism-based; conditions: in vivo
[3] = Oral bioavailability in rat; type: ADME, organism-based; conditions: in vivo
[4] = molecular target: Geranylgeranyl transferase type I (Bos taurus, UniProt P29702+Q5EAD5); assay: In vitro inhibition of geranylgeranyltransferase.; type: protein-complex assay; summary of the method: as §1
[5] = system: NIH3T3; assay: Effective concentration against Ha-RAS processing in NIH3T3 ras-transformed cells; type: functional, cell-based; conditions: Mus musculus
[6] = system: NIH3T3; assay: Inhibitory activity against NIH3T3 ras-transformed cells at 1 uM; type: functional; conditions: Mus musculus

Row | Structure (SMILES) | IC50 [1] | IC50 [4] | further results
1 | Cn1cncc1CN(Cc1cccc(C#N)c1)c1ccc(C#N)c(-c2cccc3ccccc23)c1 |  | 0.15 µM | half-life [2]: < 1 h; bioavailability [3]: 10%; EC50 [5]: 0.05 µM
2 | Cn1cncc1CN(Cc1ccnc(C#N)c1)c1ccc(C#N)c(-c2cccc3ccccc23)c1 | 0.00037 µM | 0.65 µM | EC50 [5]: 0.08 µM
3 | Cc1ccccc1-c1cc(N(Cc2ccc(C#N)cc2)Cc2cncn2C)ccc1C#N | 0.01 µM | 1 µM | inhibition at 1 µM [6]: 29%
4 | Cn1cncc1CN(c1ccc(C#N)c(-c2cccc3ccccc23)c1)S(=O)(=O)c1ccccc1 | 0.018 µM | 1.9 µM | 
5 | Cn1cncc1CN(C(=O)c1ccccc1)c1ccc(C#N)c(-c2cccc3ccccc23)c1 | 0.014 µM | 0.31 µM | 
6 | Cn1cncc1CN(Cc1ccc(C#N)cc1)c1ccc(C#N)c(-c2cccc3ccccc23)c1 | 0.0015 µM | 1 µM | inhibition at 1 µM [6]: 64%
7 | Cn1cncc1CN(c1ccc(C#N)c(-c2cccc3ccccc23)c1)C1CCCCC1 | 0.0019 µM | 0.18 µM | 
8 | CCCCN(CCC1CCCCC1)Cc1ccc(C(=O)N[C@@H](CCSC)C(=O)O)c(-c2ccccc2C)c1 | 0.001 µM |  | 
9 | Cn1cncc1CN(Cc1cccc(Cl)c1)c1ccc(C#N)c(-c2cccc3ccccc23)c1 | 0.00045 µM | 0.23 µM | inhibition at 1 µM [6]: 45%
10 | NC(=O)N1CCC(CC(=O)N2CCC([C@H]3c4ncc(Br)cc4CCc4cc(Cl)cc(Br)c43)CC2)CC1 [LONAFARNIB] | 0.0078 µM |  | EC50 [5]: 0.16 µM
11 | Cn1cncc1[C@@](N)(c1ccc(Cl)cc1)c1ccc2c(c1)c(-c1cccc(Cl)c1)cc(=O)n2C [TIPIFARNIB] | 0.00057 µM |  | EC50 [5]: 0.002 µM

Further lines, with some results ahead:

Row | IC50 [1] | IC50 [4] | Structure (SMILES) | further results
12 | 1 µM |  | Cc1ccccc1-c1cc(NCc2cncn2C)ccc1C#N | 
13 | 0.084 µM |  | Cc1ccccc1-c1cc(N(Cc2ccccc2)Cc2cnc[nH]2)ccc1C#N | 
14 | 0.011 µM |  | Cc1ccccc1-c1cc(N(Cc2ccccc2)Cc2cncn2C)ccc1C#N | 
15 | 0.00097 µM | 1.2 µM | Cc1ccccc1-c1cc(N(Cc2cccc(C#N)c2)Cc2cncn2C)ccc1C#N | EC50 [5]: 0.07 µM
16 | 0.065 µM |  | Cc1ccccc1-c1cc(C(OCc2ccccc2)c2cncn2C)ccc1C#N (stereo not given) | 
17 | 0.0015 µM and 0.011 µM |  | Cn1cncc1CN(Cc1ccccc1)c1ccc(C#N)c(-c2cccc3ccccc23)c1 | 
